Here are results for eleven molecules from ChEMBL document CHEMBL4706553, “Discovery of potent small molecule PROTACs targeting mutant EGFR” (Eur J Med Chem, 2020).

The subject of test [1] is von Hippel-Lindau disease tumor suppressor/Epidermal growth factor receptor (Homo sapiens), P00533+P40337 [UNDEFINED MUTATION]. Kind of test: Protac activity at VHL/EGFR del19 mutant in human HCC827 cells assessed as induction of EGFR degradation at 33 to 333 nM measured after 24 hrs by Western blot analysis. The class given is cell-based. Particulars: dose 33-333 nM. A digest of the protocol:
(§1)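 HCC827 cells seeded at 0.5–1 × 10⁶ per well, grown 24 h, then treated at the stated concentrations for 24 h. EGFR^del19 level by Western blot with anti-EGFR antibody and β-actin loading control.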

Another test has as its system HepG2. Nature of the test: Antiproliferative activity against human HepG2 cells expressing VEGFR2 assessed as cell growth inhibition measured after 72 hrs by MTT assay. The class given is functional, cell-based. Particulars: HepG2, 72 h. A digest of the protocol: (§2)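 Cells were seeded at 3000–8000/well and allowed 24 h, then exposed to serial compound concentrations for 72 h. MTT (5 mg/mL stock in PBS) was added for 4 h, supernatant removed and DMSO added. IC50, defined as 50% growth inhibition, was derived by nonlinear regression (log inhibitor vs response).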
For orientation: Tetrazolium assays rely on reduction of a dye to a coloured formazan, in cell work by metabolically active cells.

The test system of a further test is NCI-H1975. Kind of test: Antiproliferative activity against human H1975 cells expressing EGFR L858R/T790M mutant assessed as cell growth inhibition measured after 72 hrs by MTT assay. The class given is functional, cell-based. To be noted: NCI-H1975, 72 h. The gist of the method: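 MTT assay on H1975 cells grown in RPMI-1640 with 10% heat-inactivated FBS and 1% penicillin-streptomycin at 37 °C and 5% CO₂. Cells were seeded at 3000–8000 per well and left 24 h, then exposed to a concentration series for 72 h. MTT (5 mg/mL stock in PBS) was added for 4 h, supernatant removed and formazan dissolved in DMSO. IC50 was fitted by nonlinear regression (log inhibitor vs response).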

A further test deals with HCC827. Nature of the test: Antiproliferative activity against human HCC827 cells expressing EGFR del19 mutant assessed as cell growth inhibition measured after 72 hrs by MTT assay. It is filed as functional, cell-based. To be noted: HCC827, 72 h. A digest of the protocol: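 HCC827 cells were kept in RPMI-1640 with 10% heat-inactivated FBS, 1% sodium pyruvate, 1% glutamine and 1% penicillin-streptomycin at 37 °C and 5% CO₂, seeded at 3000–8000/well and rested 24 h. Compounds were applied as a concentration series for 72 h. MTT (5 mg/mL stock in PBS) was given for 4 h, then medium was removed and DMSO added. IC50 came from nonlinear regression (log inhibitor vs response).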

For the next test, the system named is A-431. Nature of the test: Antiproliferative activity against human A431 cells expressing wild type EGFR assessed as cell growth inhibition measured after 72 hrs by MTT assay. To be noted: A-431, 72 h. It is filed as functional, cell-based. The gist of the method:
as §2

Test [2] has as its system Protein cereblon/Epidermal growth factor receptor (Homo sapiens), P00533+Q96SW2 [UNDEFINED MUTATION]. Nature of the test: Protac activity at CRBN/EGFR del19 mutant in human HCC827 cells assessed as induction of EGFR degradation at 333 nM measured after 24 hrs by Western blot analysis. The class given is cell-based. A digest of the protocol:
as §1
(In general: A western blot detects proteins with antibodies after separation by electrophoresis.)

Test [3] has the same test system. Nature of the test: Protac activity at CRBN/EGFR del19 mutant in human HCC827 cells assessed as induction of EGFR degradation at 33 nM measured after 24 hrs by Western blot analysis. It is filed as cell-based. A digest of the protocol:
as §1

Test [4] deals with von Hippel-Lindau disease tumor suppressor/Epidermal growth factor receptor (Homo sapiens), P00533+P40337 [UNDEFINED MUTATION]. Nature of the test: Protac activity at VHL/EGFR del19 mutant in human HCC827 cells assessed as induction of EGFR degradation at 33 nM by Western blot analysis. The class given is cell-based. To be noted: time 12-72 hrs, TDE = time-dependent effect. A digest of the protocol:
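Time course in HCC827 cells at 33 nM, with protein harvested at each stated time point. EGFR^del19 detected by Western blot.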

In test [5] the target is von Hippel-Lindau disease tumor suppressor/Epidermal growth factor receptor (Homo sapiens, UniProt P00533+P40337, T790M/L858R). Kind of test: Protac activity at VHL/EGFR L858R/T790M mutant in human H1975 cells assessed as induction of degradation of EGFR incubated for 48 hrs by Western blot analysis. It is filed as cell-based. To be noted: nci-h1975. A digest of the protocol:
(§3)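 H1975 cells exposed to the stated concentrations for 48 h. EGFR by Western blot; n = 3. DC₅₀ by nonlinear regression, log(inhibitor) vs response.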

Test [6] addresses von Hippel-Lindau disease tumor suppressor/Epidermal growth factor receptor (Homo sapiens, UniProt P00533+P40337). Nature of the test: Protac activity at VHL/EGFR del19 mutant in human HCC827 cells assessed as induction of EGFR degradation measured after 48 hrs by Western blot analysis. The class given is cell-based. A digest of the protocol: (§4)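 HCC827 cells seeded at 0.5–1 × 10⁶ per well, then treated at the stated concentrations for 48 h. EGFR by Western blot; n = 3. DC₅₀ (concentration giving 50% EGFR loss) by nonlinear regression, log(inhibitor) vs response.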

Test [7] concerns von Hippel-Lindau disease tumor suppressor/Epidermal growth factor receptor (Homo sapiens), P00533+P40337 [UNDEFINED MUTATION]. Kind of test: Protac activity at VHL/EGFR del19 mutant in human HCC827 cells assessed as maximal induction of EGFR degradation at 33 nM measured after 48 hrs by Western blot analysis. It is filed as cell-based. The gist of the method: as §4
For test [8] the test system is unchanged. Nature of the test: Protac activity at VHL/EGFR del19 mutant in human HCC827 cells assessed as induction of EGFR degradation at 333 nM measured after 24 hrs by Western blot analysis. The class given is cell-based. A digest of the protocol:
as §1

The test system of test [9] is von Hippel-Lindau disease tumor suppressor/Epidermal growth factor receptor (Homo sapiens), P00533+P40337 [L858R,T790M]. Kind of test: Protac activity at VHL/EGFR L858R/T790M mutant in human H1975 cells assessed as maximal induction of degradation of EGFR incubated for 48 hrs by Western blot analysis relative to control. The class given is cell-based. To be noted: NCI-H1975. A digest of the protocol:
as §3

The test system is the same in test [10]. Kind of test: Protac activity at VHL/EGFR L858R/T790M mutant in human H1975 cells assessed as induction of degradation of EGFR at 333 nM incubated for 48 hrs measured after compound wash-out for 48 hrs by Western blot analysis. It is filed as cell-based. To be noted: NCI-H1975. The gist of the method: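 H1975 cells (RPMI-1640, 10% heat-inactivated FBS) exposed to 333 nM for 48 h. Medium then replaced with compound-free medium, and lysates collected at the stated times. EGFR read by Western blot; n = 2.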

The test system of test [11] is von Hippel-Lindau disease tumor suppressor/Epidermal growth factor receptor (Homo sapiens), P00533+P40337 [UNDEFINED MUTATION]. Nature of the test: Protac activity at VHL/EGFR del19 mutant in human HCC827 cells assessed as induction of EGFR degradation at 33 nM incubated for 24 hrs measured following drug wash-out for 24 hrs by Western blot analysis. The class given is cell-based. A digest of the protocol:
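HCC827 cells (RPMI-1640, 10% heat-inactivated FBS, 1% sodium pyruvate, 1% glutamine, 37 °C, 5% CO₂) treated at 33 nM for 24 h. Medium then replaced with compound-free medium, and protein harvested at the stated times. EGFR read by Western blot; n = 2.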

Test [12] has the same test system. Nature of the test: Protac activity at VHL/EGFR del19 mutant in human HCC827 cells assessed as induction of EGFR degradation at 33 nM measured after 24 hrs by Western blot analysis. The class given is cell-based. The gist of the method:
as §1

Test [13] has as its system von Hippel-Lindau disease tumor suppressor/Epidermal growth factor receptor (Homo sapiens), P00533+P40337 [L858R,T790M]. Kind of test: Protac activity at VHL/EGFR L858R/T790M mutant in human H1975 cells assessed as induction of degradation of EGFR at 0.33 to 1 uM incubated for 24 hrs by Western blot analysis. The class given is cell-based. To be noted: NCI-H1975, dose 0.33-1 µM. A digest of the protocol:
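H1975 cells, after 24 h seeding, treated at the stated concentrations for 24 h. EGFR by Western blot with β-actin loading control.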

The subject of test [14] is von Hippel-Lindau disease tumor suppressor/Epidermal growth factor receptor (Homo sapiens), P00533+P40337 [UNDEFINED MUTATION]. Kind of test: Protac activity at VHL/EGFR del19 mutant in human HCC827 cells assessed as induction of EGFR degradation at 1 to 33 nM incubated for 24 hrs by Western blot analysis. It is filed as cell-based. To be noted: dose 1-33 nM. The gist of the method:
as §1

Calls of active or inactive are those of the source. Some results are limits rather than exact numbers.

For `Cc1ncsc1-c1ccc(CNC(=O)[C@@H]2C[C@@H](O)CN2C(=O)[C@@H](NCCOCCOCCN2CCN(c3ccc(Nc4ncc5nc(Nc6ccccc6)n(C6CCCC6)c5n4)cc3)CC2)C(C)(C)C)cc1`, the outcome in test [1] was inactive. Further, the results for the IC50 with HepG2, with NCI-H1975 and in the test on HCC827 were above 5000 nM, 1100 nM and 53.5 nM, respectively.
Turning to `CN(CCOCCOCCN1CCN(c2ccc(Nc3ncc4nc(Nc5ccccc5)n(C5CCCC5)c4n3)cc2)CC1)CC(=O)Nc1cccc2c1CN(C1CCC(=O)NC1=O)C2=O` (stereo not given), the IC50 was 2670 nM with A-431, above 5000 nM in the test with HepG2, 1210 nM with NCI-H1975 and 1.39 nM in the test with HCC827. The outcome in test [2] was inactive. In test [3], the result was Active.
With `O=C1CCC(N2Cc3c(NC(=O)CCCCCCCN4CCN(c5ccc(Nc6ncc7nc(Nc8ccccc8)n(C8CCCC8)c7n6)cc5)CC4)cccc3C2=O)C(=O)N1` (stereo not given), the IC50 in the test on A-431 was 240 nM; with HepG2 it was above 5000 nM; in the test on NCI-H1975, 3780 nM; with HCC827, 2.61 nM. The result in test [2] was inactive. For the same molecule, the outcome in [3] was Active.
In the case of `O=C1CCC(N2Cc3c(NC(=O)CCCCCCN4CCN(c5ccc(Nc6ncc7nc(Nc8ccccc8)n(C8CCCC8)c7n6)cc5)CC4)cccc3C2=O)C(=O)N1` (stereo not given), the IC50 in the test with A-431 is 220 nM; in the test with HepG2, above 5000 nM; in the test on NCI-H1975 it was 9300 nM; in the test with HCC827, 1.41 nM. Also, the result in test [2] was inactive. The outcome in [3] was Active.
Regarding `Cc1ncsc1-c1ccc(CNC(=O)[C@@H]2C[C@@H](O)CN2C(=O)[C@@H](NC(=O)CCCCCCCN2CCN(c3ccc(Nc4ncc5nc(Nc6ccccc6)n(C6CCCC6)c5n4)cc3)CC2)C(C)(C)C)cc1`, the IC50 with A-431 was 330 nM; in the test with HepG2 it was above 5000 nM; in the test with NCI-H1975, 970 nM; in the test with HCC827, 0.76 nM. For the same molecule, the Activity result in test [4] was “Tde”. Besides, the DC50 in test [5] is 151 nM; in [6] it was 3.54 nM. Also, the Emax was determined as 74.8% in test [7] and 80.3% in [9]. The result in [8] was inactive. The result in test [10], in [11] and in test [12] was Active.
For the molecule `CN(CCOCCOCCOCCOCCN1CCN(c2ccc(Nc3ncc4nc(Nc5ccccc5)n(C5CCCC5)c4n3)cc2)CC1)CC(=O)Nc1cccc2c1CN(C1CCC(=O)NC1=O)C2=O` (stereo not given), the IC50 in the test on A-431 is 2720 nM; in the test on HepG2, above 5000 nM; with NCI-H1975 it was 3340 nM; with HCC827 it was 2.83 nM. In [2], the result was inactive. Moreover, the result in [3] was Active.
Take `Cc1ncsc1-c1ccc(CNC(=O)[C@@H]2C[C@@H](O)CN2C(=O)[C@@H](NCCOCCOCCOCCN2CCN(c3ccc(Nc4ncc5nc(Nc6ccccc6)n(C6CCCC6)c5n4)cc3)CC2)C(C)(C)C)cc1`: in test [1], the outcome was inactive. For the same molecule, the IC50 in the test on HepG2 is above 5000 nM; in the test with NCI-H1975 it was 2100 nM; in the test on HCC827, 54.4 nM.
For `Cc1ncsc1-c1ccc(CNC(=O)[C@@H]2C[C@H](O)CN2C(=O)[C@@H](NC(=O)CCCCCCN2CCN(c3ccc(Nc4ncc5nc(Nc6ccccc6)n(C6CCCC6)c5n4)cc3)CC2)C(C)(C)C)cc1`, the result in test [13] and in test [14] was inactive. Also, the results for the IC50 with NCI-H1975 and in the test with HCC827 were above 10000 nM and 15.8 nM, respectively.
As for `Cc1ncsc1-c1ccc(CNC(=O)[C@@H]2C[C@@H](O)CN2C(=O)[C@@H](NCCOCCOCCOCCOCCN2CCN(c3ccc(Nc4ncc5nc(Nc6ccccc6)n(C6CCCC6)c5n4)cc3)CC2)C(C)(C)C)cc1`, the result in test [1] was inactive. In addition, the 50% inhibitory concentration (IC50) in the test on HepG2 is above 5000 nM; in the test with NCI-H1975 it was 2890 nM; with HCC827 it was 62 nM.
As to `C=CC(=O)Nc1cc(Nc2nccc(-c3cn(C)c4ccccc34)n2)c(OC)cc1N(C)CCN(C)C` [OSIMERTINIB], the half-inhibitory concentration (IC50) worked out at […] in the test on A-431, […] in the test with NCI-H1975 and 0.97 nM in the test with HCC827.
As to `CN1CCN(c2ccc(Nc3ncc4nc(Nc5ccccc5)n(C5CCCC5)c4n3)cc2)CC1`, the IC50 with A-431 was 163 nM; in the test on HepG2 it was above 5000 nM; in the test with NCI-H1975, 430 nM; in the test on HCC827, 0.82 nM.

One may read the IC50 as the midpoint of a concentration-inhibition curve. Broadly, the DC50 is the concentration at which degradation of the target reaches its halfway point.
